Consider nine molecules from ChEMBL document CHEMBL3621072, “Design, Virtual Screening, and Synthesis of Antagonists of αIIbβ3 as Antiplatelet Agents” (J Med Chem, 2015).

T1 sequence (P05106 27-788 limits assumed): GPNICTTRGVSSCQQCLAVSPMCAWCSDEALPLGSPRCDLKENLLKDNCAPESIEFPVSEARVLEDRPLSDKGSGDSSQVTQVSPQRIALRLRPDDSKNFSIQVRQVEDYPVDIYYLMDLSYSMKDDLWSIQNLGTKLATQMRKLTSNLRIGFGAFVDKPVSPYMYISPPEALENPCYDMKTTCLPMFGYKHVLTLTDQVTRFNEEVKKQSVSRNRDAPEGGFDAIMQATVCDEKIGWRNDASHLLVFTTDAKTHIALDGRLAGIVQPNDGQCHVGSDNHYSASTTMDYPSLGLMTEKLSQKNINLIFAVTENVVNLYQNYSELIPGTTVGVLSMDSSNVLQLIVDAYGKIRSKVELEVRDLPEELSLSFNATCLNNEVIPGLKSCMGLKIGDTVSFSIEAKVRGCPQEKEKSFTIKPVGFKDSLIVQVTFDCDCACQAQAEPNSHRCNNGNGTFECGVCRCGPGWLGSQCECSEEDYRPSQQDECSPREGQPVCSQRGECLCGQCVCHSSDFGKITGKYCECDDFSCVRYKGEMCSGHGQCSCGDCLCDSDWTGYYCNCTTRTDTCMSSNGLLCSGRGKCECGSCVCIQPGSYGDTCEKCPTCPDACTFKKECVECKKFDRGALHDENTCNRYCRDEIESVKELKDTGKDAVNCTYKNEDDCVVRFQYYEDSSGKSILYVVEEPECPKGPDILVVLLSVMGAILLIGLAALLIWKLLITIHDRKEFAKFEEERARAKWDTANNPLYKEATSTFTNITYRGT
T1 sequence (P08514 32-887 limits assumed): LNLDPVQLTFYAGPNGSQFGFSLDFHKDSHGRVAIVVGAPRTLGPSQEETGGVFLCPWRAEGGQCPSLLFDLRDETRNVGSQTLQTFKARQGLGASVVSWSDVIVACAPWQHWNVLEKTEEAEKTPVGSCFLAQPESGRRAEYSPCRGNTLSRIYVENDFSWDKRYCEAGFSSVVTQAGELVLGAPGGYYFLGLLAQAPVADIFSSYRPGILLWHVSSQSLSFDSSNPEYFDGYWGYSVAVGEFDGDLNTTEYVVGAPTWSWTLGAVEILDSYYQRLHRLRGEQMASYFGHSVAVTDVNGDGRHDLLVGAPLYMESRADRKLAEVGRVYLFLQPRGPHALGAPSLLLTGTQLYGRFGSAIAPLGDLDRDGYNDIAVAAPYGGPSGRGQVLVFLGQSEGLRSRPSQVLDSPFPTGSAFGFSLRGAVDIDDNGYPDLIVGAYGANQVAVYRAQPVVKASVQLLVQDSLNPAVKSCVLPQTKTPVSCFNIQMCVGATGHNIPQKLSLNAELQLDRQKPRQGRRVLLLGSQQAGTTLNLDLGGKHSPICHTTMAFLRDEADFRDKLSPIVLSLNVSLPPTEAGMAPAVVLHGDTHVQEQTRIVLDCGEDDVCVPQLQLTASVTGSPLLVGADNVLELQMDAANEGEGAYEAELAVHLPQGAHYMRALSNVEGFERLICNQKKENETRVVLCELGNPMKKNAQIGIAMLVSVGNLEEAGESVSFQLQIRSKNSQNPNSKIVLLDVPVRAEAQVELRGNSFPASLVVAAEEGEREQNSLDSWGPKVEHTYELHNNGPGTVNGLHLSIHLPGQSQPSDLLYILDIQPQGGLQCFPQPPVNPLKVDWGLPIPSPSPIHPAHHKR
T1 sequence (P08514 891-1039 limits assumed): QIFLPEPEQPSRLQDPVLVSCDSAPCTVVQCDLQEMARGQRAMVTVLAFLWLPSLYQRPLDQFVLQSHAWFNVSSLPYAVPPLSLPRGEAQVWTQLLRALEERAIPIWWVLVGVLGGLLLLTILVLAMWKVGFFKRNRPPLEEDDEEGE

The first test addresses T1, Integrin alpha-IIb/beta-3 (Homo sapiens, UniProt P05106+P08514). The experiment in a line: Antagonist activity against integrin alpha2bbeta3 in human platelet rich plasma. Put shortly:
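Human platelet-rich plasma, aggregation induced by ADP and followed by Born's light-transmission method. Inhibition of aggregation by the test compound is reported as IC50. Pure enantiomers tested.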
One may read the IC50 as the concentration that gives 50% inhibition. Read a high IC50 as weaker potency. As for `CCc1nn2c(=O)cc(N3CCNCC3)nc2s1`, the IC50 stood at 13000 nM.

Molecule `N=C(N)c1ccc2cc(OC(=O)c3ccc(N=C(N)N)cc3)ccc2c1` [NAFAMOSTAT] yielded an IC50 of 12500 nM.

The target of the next test is T1, Integrin alpha-IIb/beta-3. As to the kind of experiment: Inhibition of FITC-labeled fibrinogen binding to integrin alpha2bbeta3 closed form in human washed platelets. In a few lines: (§1)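 Suspension of washed human platelets; αIIbβ3 binding of fluorescein isothiocyanate-labeled fibrinogen (FITC-Fg) measured, inhibition by test compound expressed as IC50. Pure enantiomers tested.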
Consider `NCCC(=O)Nc1ccc2nc(N3CCNCC3)[nH]c(=O)c2c1`, for which the IC50 amounted to 5 nM.

The molecule `NCCCC(=O)Nc1ccc2nc(N3CCNCC3)[nH]c(=O)c2c1` gave an IC50 of 2.2 nM.

Turning to `O=C(Nc1ccc2nc(N3CCNCC3)[nH]c(=O)c2c1)C1CCNCC1`, the IC50 turned out to be 3.8 nM.

Another test has as its target T1, Integrin alpha-IIb/beta-3. As to the kind of experiment: Inhibition of FITC-labeled fibrinogen binding to integrin alpha2bbeta3 open form in human washed platelets. Put shortly: as §1
For the molecule `CCCCS(=O)(=O)N[C@H](CNC(=O)CCNC(=O)c1ccc2c(c1)CNCC2)C(=O)O`, the IC50 worked out at 79 nM.

For `CCCCS(=O)(=O)N[C@@H](CNC(=O)CCNC(=O)c1ccc2c(c1)CNCC2)C(=O)O`, the IC50 stood at 62 nM.

In turn, `O=C(CCNC(=O)c1ccc2c(c1)CNCC2)NC[C@H](NS(=O)(=O)c1ccccc1)C(=O)O` yielded an IC50 of 0.22 nM.

`O=C(CCNC(=O)c1ccc2c(c1)CNCC2)NC[C@@H](NS(=O)(=O)c1ccccc1)C(=O)O` had an IC50 of 0.96 nM.
